# Measured values pooled from the literature.
# Each line is one published result; the experiments were not run side by side.
# CSF1R: Macrophage colony-stimulating factor 1 receptor (CSF1R, Homo sapiens, UniProt P07333)
# CSF1R autoinhibited: Macrophage colony-stimulating factor 1 receptor, autoinhibited (CSF1R, Homo sapiens, UniProt P07333)
Compound,target,test,conditions,measurement,result
C#Cc1cnc(Nc2ccnc(CO)c2)nc1Nc1ccccc1S(C)(=O)=NC#N (centres unmarked),CSF1R,cell-free assay,1 µM,remaining signal,53%
N#Cc1ccc(NC(=O)Nc2ccccc2)cc1,CSF1R,"cell-free assay, competition with immobilised ligand",25 µM,remaining binding,61%
CCCCC(=O)Nc1ccc(-c2ccc3ncn(CCC)c(=O)c3c2)cn1,CSF1R,"binding, competition with immobilised ligand",0.5 µM,remaining binding,88%
C=CC(=O)N1CCC([C@@H]2CCNc3c(C(N)=O)c(-c4ccc(Oc5ccccc5)cc4)nn32)CC1,CSF1R autoinhibited,cell-free assay,1 µM,inhibition,0%
Cc1ccc(NC(=O)c2ccnc(C(F)(F)F)c2)cc1-c1cc(OCCO)nc(N2CCOCC2)c1,CSF1R autoinhibited,"binding, competition with immobilised ligand",1 µM,remaining binding,87%
CC#CC(=O)N1CCC[C@H]1c1nc(-c2ccc(C(=O)Nc3ccccn3)cc2)c2c(N)nccn12,CSF1R,"enzyme activity, inhibitor",1 µM,inhibition,0%
COc1ccc2[nH]c3c4[nH]c5ccc(OC)cc5c4c4c(c3c2c1)C(=O)NC4=O,CSF1R,"binding, competition with immobilised ligand",1 µM,remaining binding,58%
C1=C/COCc2cc(ccc2OCCN2CCCC2)Nc2nccc(n2)-c2cccc(c2)COC/1,CSF1R autoinhibited,binding,0.1 µM,remaining binding,53%
